{"data": "Results collected from several papers", "note": "Compare with care: the assays were run in different laboratories."}
{"SMILES": "O=c1cc(-c2ccc(O)c(O)c2)oc2cc(O)cc(O)c12", "cell line": "HEp-2", "observed": "cell growth or viability", "method": "WST-1", "time": "48 h", "IC50 [µM]": 10.7}
{"SMILES": "CC(C)c1ccccc1S(=O)(=O)c1cc(N)c2ncccc2c1[N+](=O)[O-]", "cell line": "FaDu", "observed": "cell growth or viability", "time": "72 h", "IC50 [µM]": "> 20"}
{"SMILES": "O=C(/C=C/c1ccc2ncn(CC3CCCCC3)c(=O)c2c1)NO", "cell line": "SW-620", "observed": "cell growth or viability", "method": "SRB", "time": "48 h", "IC50 [µM]": 1.16}
{"SMILES": "O=c1[nH]cc(F)c(=O)[nH]1", "cell line": "HEp-2", "observed": "cell growth or viability", "method": "WST-1", "time": "48 h", "IC50 [µM]": 9.3}
{"SMILES": "Cc1ccc2nc(-c3ccco3)n(Cc3ccccc3)c2c1", "cell line": "MCF7", "observed": "cell growth or viability", "method": "MTT", "IC50 [µM]": 41.5}
{"SMILES": "O=C(/C=C/c1ccc2c(=O)n(Cc3cccc(F)c3)cnc2c1)NO", "cell line": "SW-620", "observed": "cell growth or viability", "method": "SRB", "time": "48 h", "IC50 [µM]": 1.67}
{"SMILES": "Nc1ncnc2c1ncn2[C@@H]1O[C@H](CO)[C@@H](O)[C@H]1O", "cell line": "HEp-2", "observed": "cell growth or viability", "method": "WST-1", "time": "48 h", "IC50 [µM]": 49.1}
{"SMILES": "O=[N+]([O-])c1cccc(-c2nc3ccccc3[nH]2)c1", "cell line": "MCF7", "observed": "cell growth or viability", "method": "MTT", "time": "48 h", "IC50 [µM]": 24.4}
{"SMILES": "CC(C)C(=O)SCCCCCCC(=O)Nc1nc(-c2ccccc2)cs1", "cell line": "FaDu", "observed": "cell growth or viability", "time": "72 h", "IC50 [µM]": 4.29}
{"SMILES": "Clc1ccc(Cn2c(-c3ccc(Cl)cc3)nc3ccccc32)cc1", "cell line": "MCF7", "observed": "cell growth or viability", "method": "MTT", "IC50 [µM]": 8.56}
{"SMILES": "O=C1Nc2ccc(Cl)cc2[C@@](C#CC2CC2)(C(F)(F)F)O1", "cell line": "FaDu", "observed": "cell growth or viability", "time": "72 h", "IC50 [µM]": "> 20"}
{"SMILES": "N[C@@H](CC(=O)N1CCN(C(c2ccc(F)cc2)c2ccc(F)cc2)CC1)C(=O)N1Cc2ccccc2C1", "cell line": "NOMO-1", "observed": "cell growth or viability", "method": "ATP luminescence", "time": "48 h", "IC50 [µM]": 4.7}
{"SMILES": "CC(C)/N=C1\\c2cc(C(N)=O)nc3c(N)c(Cl)c(N)c(c23)N1C", "cell line": "Calu-3", "observed": "cell growth or viability", "IC50 [µM]": 0.77}
{"SMILES": "COc1ccc(CCN(C)CCc2ccc(OC)c(OC)c2)cc1OC", "cell line": "FaDu", "observed": "cell growth or viability", "time": "72 h", "IC50 [µM]": "> 20"}
{"SMILES": "CCCCCCCCCCCC(=O)Oc1c(C)c(O)c(C(=O)/C=C/c2ccccc2)c(OC)c1C", "cell line": "FaDu", "observed": "cell growth or viability", "method": "SRB", "time": "72 h", "IC50 [µM]": "> 50"}
{"SMILES": "CC(CCc1ccc(O)cc1)NCCc1ccc(O)c(O)c1 (centres unmarked)", "cell line": "THP-1", "observed": "TNF-α release", "mode": "inhibitor", "method": "ELISA", "time": "17 h", "notes": "LPS-stimulated", "IC50 [µM]": 0.09}
{"SMILES": "COc1c(C)c(OS(=O)(=O)c2ccc3ccccc3c2)c(C)c(OS(=O)(=O)c2ccc3ccccc3c2)c1C(=O)/C=C/c1ccccc1", "cell line": "FaDu", "observed": "cell growth or viability", "method": "SRB", "time": "72 h", "IC50 [µM]": "> 50"}
{"SMILES": "O=Cc1ccc(CO)o1", "cell line": "HEp-2", "observed": "cell growth or viability", "method": "WST-1", "time": "48 h", "IC50 [µM]": 78.9}
{"SMILES": "CCCn1cnc2ccc(/C=C/C(=O)NO)cc2c1=O", "cell line": "SW-620", "observed": "cell growth or viability", "method": "SRB", "time": "48 h", "IC50 [µM]": 2.7}
{"SMILES": "CN1C(=O)c2cc(C(N)=O)nc3c(N)c(Cl)c(N)c1c23", "cell line": "Calu-3", "observed": "cell growth or viability", "IC50 [µM]": 17.6}
{"SMILES": "Nc1ncnc2c1ncn2[C@@H]1O[C@H](CO)[C@@H](O)[C@@H]1O", "cell line": "FaDu", "observed": "cell growth or viability", "time": "72 h", "IC50 [µM]": "> 20"}
{"SMILES": "CC(C)NCC(O)c1cc(O)cc(O)c1 (centres unmarked)", "cell line": "THP-1", "observed": "TNF-α release", "mode": "inhibitor", "time": "17 h", "notes": "LPS-stimulated", "IC50 [µM]": 0.6}
{"SMILES": "COc1ccc(-c2nc3ccccc3[nH]2)cc1O", "cell line": "MCF7", "observed": "cell growth or viability", "method": "MTT", "time": "48 h", "IC50 [µM]": 29.7}
{"SMILES": "COc1cc(Nc2nccc(-c3cnn4nc(OC)ccc34)n2)cc(C(F)(F)F)c1", "cell line": "J82", "observed": "cell growth or viability", "method": "ATP luminescence", "IC50 [µM]": 0.85}
{"SMILES": "CNC[C@H](O)c1ccc(O)c(O)c1", "cell line": "THP-1", "observed": "TNF-α release", "mode": "inhibitor", "time": "17 h", "notes": "LPS-stimulated", "IC50 [µM]": 0.07}
{"SMILES": "CC(C)(C=O)Cc1cc(C(C)(C)C)c(O)c(C(C)(C)C)c1", "cell line": "FaDu", "observed": "cell growth or viability", "time": "72 h", "IC50 [µM]": "> 20"}
{"SMILES": "N#Cc1cc([N+](=O)[O-])c2sc(C(N)=O)[n+]([O-])c2c1", "cell line": "THP-1", "observed": "TNF-α release", "mode": "inhibitor", "time": "17 h", "notes": "LPS-stimulated", "IC50 [µM]": 2.96}
{"SMILES": "Cc1ccc2nc(-c3c(F)cccc3Cl)[nH]c2c1", "cell line": "MCF7", "observed": "cell growth or viability", "method": "MTT", "time": "48 h", "IC50 [µM]": "> 100"}
{"SMILES": "CC(C)C[C@H](NC(=O)[C@H](Cc1ccccc1)NC(=O)c1cnccn1)B(O)O", "cell line": "SK-MEL3", "observed": "cell growth or viability", "method": "ATP luminescence", "IC50 [µM]": 0.0099}
{"SMILES": "COc1ccc(-c2nc3ccccc3n2Cc2ccccc2)cc1OC", "cell line": "MCF7", "observed": "cell growth or viability", "method": "MTT", "IC50 [µM]": 22.2}
{"SMILES": "CC[C@@]1(O)C(=O)OCc2c1cc1n(c2=O)Cc2cc3ccccc3nc2-1", "cell line": "P388", "observed": "cell growth or viability", "method": "MTT", "time": "96 h", "IC50 [µM]": 0.014}
{"SMILES": "O=c1[nH]cc(S(=O)(=O)Nc2cccc(-c3nnc(-c4cccc(Cl)c4)o3)c2)c(=O)[nH]1", "cell line": "NCI-H441", "observed": "cell growth or viability", "method": "MTT", "time": "24 h", "IC50 [µM]": 4.29}
{"SMILES": "COc1cccc(C(=O)O[C@@H]2CN3Cc4c(cc5c(c4OC)OCO5)[C@@]24C=C[C@H](OC)C[C@@H]34)c1", "cell line": "SAOS-2", "observed": "cell growth or viability", "method": "WST-1", "IC50 [µM]": 6.9}
{"SMILES": "CC(=O)CC(c1ccccc1)c1c(O)c2ccccc2oc1=O (centres unmarked)", "cell line": "FaDu", "observed": "cell growth or viability", "time": "72 h", "IC50 [µM]": "> 20"}
{"SMILES": "Cc1[nH]c2ccccc2c1CCNCc1ccc(/C=C/C(=O)NO)cc1", "cell line": "C13", "observed": "cell growth or viability", "method": "crystal violet", "IC50 [µM]": 0.0093}
{"SMILES": "CC(C)[C@H](N)C(=O)N1CCC[C@H]1B(O)O", "cell line": "NOMO-1", "observed": "cell growth or viability", "method": "ATP luminescence", "time": "48 h", "IC50 [µM]": 0.165}
{"SMILES": "Nc1ccn([C@@H]2O[C@H](CO)[C@@H](O)C2(F)F)c(=O)n1", "cell line": "Panc02", "observed": "cell growth or viability", "method": "CCK-8", "time": "72 h", "IC50 [µM]": 0.0341}
{"SMILES": "O=C(/C=C/c1ccc2c(=O)n(CC3CCCCC3)cnc2c1)NO", "cell line": "SW-620", "observed": "cell growth or viability", "method": "SRB", "time": "48 h", "IC50 [µM]": 1.44}
{"SMILES": "CCOc1cc(OCC)cc(C(=O)O[C@@H]2CN3Cc4c(cc5c(c4OC)OCO5)[C@@]24C=C[C@H](OC)C[C@@H]34)c1", "cell line": "SAOS-2", "observed": "cell growth or viability", "method": "WST-1", "IC50 [µM]": 2.8}
{"SMILES": "Clc1ccc(-c2nc3ccccc3[nH]2)cc1Cl", "cell line": "MCF7", "observed": "cell growth or viability", "method": "MTT", "time": "48 h", "IC50 [µM]": 11.1}
{"SMILES": "Nc1c2c(nc3ccccc13)CCCC2O (centres unmarked)", "cell line": "FaDu", "observed": "cell growth or viability", "time": "72 h", "IC50 [µM]": "> 20"}
{"SMILES": "CC(NCCc1ccc(O)cc1)C(O)c1ccc(O)cc1 (centres unmarked)", "cell line": "THP-1", "observed": "TNF-α release", "mode": "inhibitor", "time": "17 h", "notes": "LPS-stimulated", "IC50 [µM]": 3.5}
{"SMILES": "CC(C)[C@H](N)c1nc2cc(-c3ccncc3F)sc2c(=O)[nH]1", "cell line": "CAPAN-1", "observed": "cell growth or viability", "method": "MTT", "IC50 [µM]": 0.049}
{"SMILES": "COc1cc(C2Oc3cc([C@H]4Oc5cc(O)cc(O)c5C(=O)[C@@H]4O)ccc3OC2CO)ccc1O (some centres unmarked)", "cell line": "HepaRG", "observed": "cell growth or viability", "method": "MTT", "time": "24 h", "IC50 [µM]": 142}
